Our source for the IC50, Inhibition and IC50 ratio values is ChEMBL document CHEMBL1131582, “New substituted 1,4-benzoxazine derivatives with potential intracellular calcium activity” (J Med Chem, 1998).

By IC50 is commonly meant the concentration needed to halve the response being measured. A word on the Inhibition: it is the share of the control response that was lost under treatment.

Each structure is given as a SMILES string. Where only a bound is given, the exact number is not on record here.

Assay type in all cases: functional
For assay [1], the species on record is Oryctolagus cuniculus. As to the kind of experiment: Concentration which inhibits 50% of contraction induced by caffeine on rabbit renal artery. The essentials:
(§1)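 Male New Zealand White rabbit left renal artery rings (2.5–3 mm) in Krebs' solution at 37 °C, gassed 95% O2/5% CO2, 3 g preload, 90 min equilibration, isometric tension. Three matched control contractions to caffeine 10 mM, then caffeine contractions repeated at 20 min with each rising test concentration until maximal inhibition. IC50 by linear regression; five to nine preparations.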

Assay [2] is filed under the species Oryctolagus cuniculus. Kind of assay: Inhibition of contraction induced by caffeine on rabbit renal artery. Also on record: concentration or dose not given beside the values. Summed up:
as §1

Assay [3] is filed under the species Oryctolagus cuniculus. Kind of assay: Inhibitory selectivity for Phenylephrine (PE) and Potassium (K+) induced contraction on rabbit renal artery.
The species entered for assay [4] is Oryctolagus cuniculus. As to the kind of experiment: Concentration which inhibits 50% of contraction induced by potassium on rabbit renal artery. The essentials: (§2)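 Endothelium-denuded arterial rings, with denudation confirmed by no acetylcholine (1 μM) relaxation of tissue precontracted with phenylephrine 0.1 μM. After reproducible 40 mM K+ responses, sustained tonic contraction to K+ 40 mM or phenylephrine 5 μM. Test compound added cumulatively until maximal relaxation.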

The species named for assay [5] is Oryctolagus cuniculus. Kind of assay: Concentration which inhibits 50% of contraction induced by phenylephrine on rabbit renal artery. Summed up:
as §2

The species entered for assay [6] is Oryctolagus cuniculus. Kind of assay: Inhibition of contraction induced by phenylephrine on rabbit renal artery. The essentials: as §2
Assay [7] is filed under the species Oryctolagus cuniculus. Kind of assay: Inhibition of contraction induced by potassium on rabbit renal artery. The essentials:
as §2

The species named for assay [8] is Oryctolagus cuniculus. As to the kind of experiment: 50% inhibition of contraction induced by potassium on rabbit renal artery. The essentials: as §2

For `COc1ccc(CCNCC2CNc3ccccc3O2)cc1OC` (centres undefined), in the assay filed under Oryctolagus cuniculus [1], the IC50 is > 30 µM. Moreover, the Inhibition in the assay filed under Oryctolagus cuniculus [2] is reported as 26%.

Consider `COc1ccc(CCNCCCCC2CN(Cc3ccccc3)c3ccccc3O2)cc1OC` (centres undefined), for which the IC50 ratio in the assay filed under Oryctolagus cuniculus [3] is 5. In addition, the IC50 in the assay filed under Oryctolagus cuniculus [1] worked out at 13.9 µM; in the assay listed under Oryctolagus cuniculus [4], 8.6 µM; in the assay listed under Oryctolagus cuniculus [5], 43.1 µM.

In the case of `Fc1ccc(N2CCN(CCCC3CN(Cc4ccccc4)c4ccccc4O3)CC2)cc1` (centres undefined), the IC50 ratio in the assay listed under Oryctolagus cuniculus [3] came out at 0.06. Moreover, the IC50 in the assay listed under Oryctolagus cuniculus [1] is > 30 µM; in the assay listed under Oryctolagus cuniculus [4], 76.5 µM. The Inhibition in the assay listed under Oryctolagus cuniculus [2] was 0%.

Take `COc1ccc(CCNCCCC2CN(Cc3ccccc3)c3ccccc3O2)cc1OC` (centres undefined): in the assay listed under Oryctolagus cuniculus [3], the IC50 ratio was found to be 2.1. Moreover, the IC50 in the assay listed under Oryctolagus cuniculus [1] amounted to 11.8 µM; in the assay listed under Oryctolagus cuniculus [4] it was 10.2 µM; in the assay filed under Oryctolagus cuniculus [5] it was 21.6 µM.

`O=C(c1ccccc1)N1CC(CCCN2CCN(c3ccc(F)cc3)CC2)Oc2ccccc21` (centres undefined): the IC50 ratio in the assay filed under Oryctolagus cuniculus [3] was determined as 0.15. In addition, the values for the half-maximal inhibitory concentration (IC50) in the assay filed under Oryctolagus cuniculus [1], in the assay filed under Oryctolagus cuniculus [4] and in the assay listed under Oryctolagus cuniculus [5] were > 30 µM, 19 µM and 2.8 µM, respectively. In addition, the Inhibition in the assay listed under Oryctolagus cuniculus [2] came to 8%.

For `COc1ccc(CCNCCC2CN(S(=O)(=O)c3cccc4ccccc34)c3ccccc3O2)cc1OC` (centres undefined), in the assay listed under Oryctolagus cuniculus [3], the IC50 ratio came to 10.1. For the same compound, the IC50 in the assay filed under Oryctolagus cuniculus [1] was > 30 µM; in the assay listed under Oryctolagus cuniculus [4] it was 8.3 µM; in the assay listed under Oryctolagus cuniculus [5] it was 83.7 µM. This compound gave an Inhibition in the assay filed under Oryctolagus cuniculus [2] of 46%.

Take `COc1ccc(CCNCCC2CN(C)c3ccccc3O2)cc1OC` (centres undefined): the IC50 ratio in the assay listed under Oryctolagus cuniculus [3] is 0.26. The figures for the half-maximal inhibitory concentration (IC50) in the assay listed under Oryctolagus cuniculus [1], in the assay listed under Oryctolagus cuniculus [4] and in the assay listed under Oryctolagus cuniculus [5] were 21.8 µM, 44.7 µM and 11.8 µM, respectively.

Regarding `Fc1ccc(C(OCCNCCCC2CN(Cc3ccccc3)c3ccccc3O2)c2ccc(F)cc2)cc1` (centres undefined), the values for the Inhibition in the assay filed under Oryctolagus cuniculus [6], in the assay filed under Oryctolagus cuniculus [7] and in the assay listed under Oryctolagus cuniculus [2] were 12%, 26% and 5%, respectively. Also, the IC50 in the assay listed under Oryctolagus cuniculus [1] is > 30 µM; in the assay listed under Oryctolagus cuniculus [4], > 100 µM; in the assay filed under Oryctolagus cuniculus [5], > 100 µM.

Turning to `COc1ccc(CCNCCC2CN(S(=O)(=O)c3cccc4cnccc34)c3ccccc3O2)cc1OC` (centres undefined), in the assay listed under Oryctolagus cuniculus [3], the IC50 ratio stood at 1.8. Also, the results for the concentration for half-maximal inhibition (IC50) in the assay listed under Oryctolagus cuniculus [1], in the assay filed under Oryctolagus cuniculus [4] and in the assay filed under Oryctolagus cuniculus [5] were > 30 µM, 7.3 µM and 13.3 µM, respectively. In the assay listed under Oryctolagus cuniculus [2], this compound showed an Inhibition of 23%.

`COc1ccc(CCN(C)CCCC2Oc3cc4c(cc3NC2=O)OCCO4)cc1OC` (centres undefined): the IC50 ratio in the assay listed under Oryctolagus cuniculus [3] is reported as 7.3. The IC50 in the assay listed under Oryctolagus cuniculus [1] is > 30 µM; in the assay listed under Oryctolagus cuniculus [4] it was 2.2 µM; in the assay filed under Oryctolagus cuniculus [5] it was 14.6 µM. For the same compound, the Inhibition in the assay listed under Oryctolagus cuniculus [2] was found to be 0%.

On to `COc1ccc(CCNCC2CN(C)c3ccccc3O2)cc1OC` (centres undefined), for which the IC50 ratio in the assay filed under Oryctolagus cuniculus [3] came to 0.36. Further, the half-inhibitory concentration (IC50) was > 30 µM in the assay listed under Oryctolagus cuniculus [1], 57.4 µM in the assay filed under Oryctolagus cuniculus [4] and 20.9 µM in the assay listed under Oryctolagus cuniculus [5]. The Inhibition in the assay filed under Oryctolagus cuniculus [2] worked out at 46%.

With `COc1ccc(CCN(CCCC2Oc3cc4c(cc3NC2=O)OCCO4)Cc2ccccc2)cc1OC` (centres undefined), the IC50 ratio result in the assay filed under Oryctolagus cuniculus [3] is given as “>=1”. Besides, the Inhibition was 47% in the assay filed under Oryctolagus cuniculus [6], 41% in the assay listed under Oryctolagus cuniculus [7] and 0% in the assay listed under Oryctolagus cuniculus [2]. Also, the IC50 is > 30 µM in the assay listed under Oryctolagus cuniculus [1], ≥ 100 µM in the assay filed under Oryctolagus cuniculus [4] and 100 µM in the assay listed under Oryctolagus cuniculus [5].

As for `Fc1ccc(N2CCN(CC3CN(Cc4ccccc4)c4ccccc4O3)CC2)cc1` (centres undefined), the IC50 ratio in the assay listed under Oryctolagus cuniculus [3] was 0.21. In addition, the IC50 was > 30 µM in the assay listed under Oryctolagus cuniculus [1], 52.4 µM in the assay filed under Oryctolagus cuniculus [4] and 10.9 µM in the assay listed under Oryctolagus cuniculus [5]. The Inhibition in the assay filed under Oryctolagus cuniculus [2] is 2%.

`COc1ccc(CCNCCC2CNc3ccccc3O2)cc1OC` (centres undefined): the Inhibition came to 25% in the assay listed under Oryctolagus cuniculus [8] and 26% in the assay listed under Oryctolagus cuniculus [2]. Also, the values for the 50% inhibitory concentration (IC50) in the assay filed under Oryctolagus cuniculus [1], in the assay filed under Oryctolagus cuniculus [4] and in the assay listed under Oryctolagus cuniculus [5] were > 30 µM, > 100 µM and 42 µM, respectively.

`COc1ccc(CCNCCC2CN(Cc3ccc(OC)c(OC)c3)c3ccccc3O2)cc1OC` (centres undefined): the IC50 ratio in the assay filed under Oryctolagus cuniculus [3] is 2.2. For the same compound, the results for the IC50 in the assay filed under Oryctolagus cuniculus [1], in the assay listed under Oryctolagus cuniculus [4] and in the assay filed under Oryctolagus cuniculus [5] were 30 µM, 15.1 µM and 33.7 µM, respectively. Further, the Inhibition in the assay listed under Oryctolagus cuniculus [2] is reported as 57%.

For the compound `COc1ccc(CCNCC2CN(Cc3ccccc3)c3ccccc3O2)cc1OC` (centres undefined), the IC50 ratio in the assay listed under Oryctolagus cuniculus [3] was determined as 1.2. For the same compound, the IC50 was > 30 µM in the assay listed under Oryctolagus cuniculus [1], 9.4 µM in the assay listed under Oryctolagus cuniculus [4] and 11.4 µM in the assay listed under Oryctolagus cuniculus [5]. This compound had an Inhibition in the assay filed under Oryctolagus cuniculus [2] of 48%.

As to `CN(CCOC(c1ccc(F)cc1)c1ccc(F)cc1)CC1CNc2ccccc2O1` (centres undefined), the IC50 in the assay filed under Oryctolagus cuniculus [1] is > 30 µM. For the same compound, in the assay listed under Oryctolagus cuniculus [2], the Inhibition was 23%.

As for `O=C1Nc2cc3c(cc2OC1CCCN1CCN(c2ccc(F)cc2)CC1)OCCO3` (centres undefined), the IC50 ratio in the assay listed under Oryctolagus cuniculus [3] worked out at 0.009. Moreover, the values for the half-inhibitory concentration (IC50) in the assay filed under Oryctolagus cuniculus [1], in the assay filed under Oryctolagus cuniculus [4] and in the assay listed under Oryctolagus cuniculus [5] were > 30 µM, 45.3 µM and 0.43 µM, respectively. Moreover, the Inhibition in the assay listed under Oryctolagus cuniculus [2] is 22%.

Take `COc1ccc(CCNCCCC2CN(C(=O)c3ccccc3)c3ccccc3O2)cc1OC` (centres undefined): the IC50 ratio in the assay filed under Oryctolagus cuniculus [3] was found to be 1.5. The IC50 in the assay filed under Oryctolagus cuniculus [1] amounted to 30 µM; in the assay filed under Oryctolagus cuniculus [4], 8.4 µM; in the assay filed under Oryctolagus cuniculus [5], 12.6 µM.

Turning to `COc1ccc(CCNCCCC2CNc3ccccc3O2)cc1OC` (centres undefined), the Inhibition in the assay listed under Oryctolagus cuniculus [6] is recorded as 49%; in the assay filed under Oryctolagus cuniculus [7], 30%; in the assay listed under Oryctolagus cuniculus [2], 16%. The IC50 in the assay listed under Oryctolagus cuniculus [1] was > 30 µM; in the assay listed under Oryctolagus cuniculus [4] it was > 100 µM; in the assay listed under Oryctolagus cuniculus [5], 100 µM.

Consider `COc1ccc(CCNCCC2CN(Cc3ccccc3)c3ccccc3O2)cc1OC` (centres undefined), for which the IC50 ratio in the assay listed under Oryctolagus cuniculus [3] was 2.3. Further, the IC50 worked out at 12.3 µM in the assay filed under Oryctolagus cuniculus [1], 4.4 µM in the assay filed under Oryctolagus cuniculus [4] and 10.1 µM in the assay listed under Oryctolagus cuniculus [5].

With `Fc1ccc(N2CCN(CC3CNc4ccccc4O3)CC2)cc1` (centres undefined), in the assay filed under Oryctolagus cuniculus [3], the IC50 ratio came out at 0.07. Besides, the concentration for half-maximal inhibition (IC50) is > 30 µM in the assay listed under Oryctolagus cuniculus [1], 24.7 µM in the assay listed under Oryctolagus cuniculus [4] and 1.6 µM in the assay listed under Oryctolagus cuniculus [5]. The compound also yielded an Inhibition in the assay listed under Oryctolagus cuniculus [2] of 9%.

Turning to `COc1ccc(CCNCCCC2Oc3cc4c(cc3NC2=O)OCCO4)cc1OC` (centres undefined), the half-inhibitory concentration (IC50) in the assay listed under Oryctolagus cuniculus [1] was > 30 µM; in the assay filed under Oryctolagus cuniculus [4], > 100 µM; in the assay listed under Oryctolagus cuniculus [5], 14.2 µM. Moreover, the Inhibition worked out at 38% in the assay listed under Oryctolagus cuniculus [7] and 0% in the assay listed under Oryctolagus cuniculus [2].

Take `Fc1ccc(N2CCN(CCCC3CNc4ccccc4O3)CC2)cc1` (centres undefined): the IC50 ratio in the assay filed under Oryctolagus cuniculus [3] is recorded as 0.29. Moreover, the IC50 in the assay listed under Oryctolagus cuniculus [1] was > 30 µM; in the assay listed under Oryctolagus cuniculus [4] it was 11 µM; in the assay listed under Oryctolagus cuniculus [5] it was 3.2 µM. In the assay listed under Oryctolagus cuniculus [2], this compound showed an Inhibition of 22%.

In the case of `CN1CC(CN2CCN(c3ccc(F)cc3)CC2)Oc2ccccc21` (centres undefined), the IC50 ratio in the assay listed under Oryctolagus cuniculus [3] is reported as 0.06. Moreover, the IC50 in the assay listed under Oryctolagus cuniculus [1] is > 30 µM; in the assay filed under Oryctolagus cuniculus [4], 23.1 µM; in the assay listed under Oryctolagus cuniculus [5] it was 1.4 µM. In the assay listed under Oryctolagus cuniculus [2], this compound showed an Inhibition of 32%.

With `Fc1ccc(C(OCCNCC2CN(Cc3ccccc3)c3ccccc3O2)c2ccc(F)cc2)cc1` (centres undefined), the IC50 ratio in the assay filed under Oryctolagus cuniculus [3] is 5.3. Moreover, the IC50 in the assay listed under Oryctolagus cuniculus [1] was > 30 µM; in the assay filed under Oryctolagus cuniculus [4], 17.6 µM; in the assay filed under Oryctolagus cuniculus [5], 93.3 µM. Further, the Inhibition in the assay listed under Oryctolagus cuniculus [2] was 5%.

Consider `COc1ccc(CCN(C)CCC2CN(Cc3ccccc3)c3ccccc3O2)cc1OC` (centres undefined), for which the IC50 ratio in the assay listed under Oryctolagus cuniculus [3] turned out to be 4.1. Also, the IC50 in the assay listed under Oryctolagus cuniculus [1] was > 30 µM; in the assay listed under Oryctolagus cuniculus [4] it was 7.9 µM; in the assay filed under Oryctolagus cuniculus [5], 32.6 µM. The same compound displayed an Inhibition in the assay listed under Oryctolagus cuniculus [2] of 37%.

On to `Fc1ccc(C(OCCNCC2CNc3ccccc3O2)c2ccc(F)cc2)cc1` (centres undefined), for which the IC50 is 26.3 µM in the assay filed under Oryctolagus cuniculus [1] and 74.8 µM in the assay filed under Oryctolagus cuniculus [4].
